Screening data from PubChem BioAssay.
The list is not random: actives were taken first. Their share in the collection is about 2.5%.
PG9 binder: PG9 antibody binding by small molecule. TR-FRET gp120-PG9 antibody binding. actives 0.43% (n = 360,000). inhibition, % at 6.7 µM. AID 624416; in the data active = inhibition above about 8.5%
MC4R antag cAMP: antagonists of human melanocortin 4 receptor (MC4R) | P32245 | MC4R-expressing cells, MTII-stimulated cAMP, LANCE TR-FRET | inhibition, % at 6.5 µM | actives 0.48% (n = 360,000) | AID 540295;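 active = inhibition above its plate's cutoff, the mean of tested wells on that plate plus 3 SD, cut at about 29% in these data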
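System – human MC4R-expressing U2OS cells · Also added – Melanotan II · Dosing – one concentration, 6.5 µM nominal · Timing – 30-min compound, 1-h challenge, 1-h detection, room temperature · Measured by – Eu-cAMP/anti-cAMP TR-FRET, emission 671 nm · Replicates – singlicate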
MC4R ag barr: human MC4R agonism via beta-arrestin; U2OS MC4R beta-arrestin complementation, luminescence; percent of melanotan II response, DMSO zero; activation, % at 8.9 µM; actives 0.98% (n = 360,000);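 active = activation above a per-plate cutoff, the mean activation of sample wells on that plate plus 3 SD, cut at about 8% in these data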
NTR1 ag: agonists of human neurotensin receptor NTR1 | P30989 | NTR1-U2OS beta-arrestin-GFP spot imaging, agonist mode | activation, % at 20 µM | actives 0.17% (n = 330,000) | AID 493036;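 active = activation at or above 40% of the spot to cytoplasm intensity ratio, with at least 20 cells analyzed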
Target sequence (P30989 whole entry, looked up): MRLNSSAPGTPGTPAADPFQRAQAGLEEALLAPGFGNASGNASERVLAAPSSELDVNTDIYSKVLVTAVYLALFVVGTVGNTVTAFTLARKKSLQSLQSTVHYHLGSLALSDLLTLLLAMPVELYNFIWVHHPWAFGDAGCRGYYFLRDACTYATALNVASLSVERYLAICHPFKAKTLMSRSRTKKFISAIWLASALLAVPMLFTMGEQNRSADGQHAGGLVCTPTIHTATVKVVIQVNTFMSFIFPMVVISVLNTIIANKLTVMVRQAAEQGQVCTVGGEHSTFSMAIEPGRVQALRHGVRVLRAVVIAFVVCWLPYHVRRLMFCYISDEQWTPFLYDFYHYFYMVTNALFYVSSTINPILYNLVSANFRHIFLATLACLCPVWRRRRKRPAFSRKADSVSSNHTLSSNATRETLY
Rev-erbA mod: modulates human Rev-erb alpha binding to DNA; Rev-erbα–FITC-DNA binding, fluorescence polarization, 90 min; actives 0.79% (n = 370,000); P20393; activity, % at 10 µM; AID 1259318;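 active = activity above about 14%, limit read from the data; passing the limit was not always enough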
MC4R barr conf: human MC4R beta-arrestin agonism confirmation; U2OS MC4R beta-arrestin recruitment, luminescence; scaled DMSO 0%, Melanotan II 100%; actives 31% (n = 2,400); activation, % at 8.9 µM; AID 602192; shares compounds with MC4R ag barr;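 active = mean activation across replicates above the hit cutoff set in the earlier primary screen, cut at about 8% in these data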
MOR-DOR barr ag: counter-screen for MC4R agonists: agonists of mu-delta opioid heterodimer; shares compounds with MC4R ag barr; U2OS PathHunter beta-arrestin, beta-gal luminescence; percent of deltorphin B response, DMSO zero; activation, % at 9.2 µM; actives 5.8% (n = 2,400);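 active = mean activation across replicates exceeds the hit threshold derived in the earlier primary screen, cut at about 18% in these data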
Large screens that a line does not name were inactive (follow-up assays come after a bar, where shown).

COc1ccc(NC(=O)CN(C)C(=O)/C=C/c2ccc(S(=O)(=O)N3CCCCCC3)cc2)cc1	MC4R ag barr 30 | MC4R barr conf 11 | MOR-DOR barr ag inactive
Cc1ccc(C(=O)Nc2ccc(N3CCOCC3)c3nonc23)cc1[N+](=O)[O-]	MC4R ag barr 11 | MC4R barr conf inactive | MOR-DOR barr ag inactive
CC(C)[C@H](NC(=O)[C@H](C)NC(=O)OC(C)(C)C)C(=O)N1CCC2CCN(Cc3ccccc3)CC21 (stereo partly specified)	none (no result: MC4R antag cAMP, MC4R ag barr, NTR1 ag)
CCOC(=O)c1cc(NC(=O)c2ccc(C)cc2)c(=O)oc1-c1ccccc1	MC4R ag barr 11 | MC4R barr conf inactive | MOR-DOR barr ag inactive
CCC(C(=O)Nc1ccccc1N1CCCC1)c1cccc(Cl)c1 (stereo unspecified)	none (no result: PG9 binder, MC4R antag cAMP, MC4R ag barr, NTR1 ag)
CCOc1ccc(N2C(=O)/C(=C/c3cccs3)N(C)C2=S)cc1	MC4R ag barr 26 | MC4R barr conf 12 | MOR-DOR barr ag inactive
COc1cc(NC(=O)c2cccs2)c(C(=O)OCC(=O)NC(=O)NCc2ccccc2)cc1OC	none
Cc1ccc(/C=C2/Sc3ccc(C(=O)NCCN4CCOCC4)cc3NC2=O)cc1	none
CCc1ccc2c(c1)cc(CN(C(=S)Nc1ccccc1C)C1CC1)c1nnnn12	MC4R ag barr 12.5 | MC4R barr conf inactive | MOR-DOR barr ag inactive
COC(=O)c1cc(S(=O)(=O)N2CCN(c3cccc(C(F)(F)F)c3)CC2)cn1C	none (no result: PG9 binder, MC4R antag cAMP, MC4R ag barr, NTR1 ag)
O=C1CCC2(CCCCC2)N1CCCO	none (no result: PG9 binder, MC4R antag cAMP, MC4R ag barr, NTR1 ag)
CCn1nc(NC(=O)c2cccnc2)c2cc3cccc(C)c3nc21	MC4R ag barr 17 | MC4R barr conf inactive | MOR-DOR barr ag inactive
CC(C)[C@H](NC(=O)c1ccc(Cl)c(Cl)c1)C(=O)N1CCC[C@H]1C(=O)NCCc1ccccc1Cl	none (no result: MC4R antag cAMP, MC4R ag barr, NTR1 ag)
Cc1ccc(NC(=O)CN2C(=O)S/C(=C\c3ccccn3)C2=O)cc1	none
Cc1nn2c(N)c(C#N)cnc2c1-c1ccccc1	none
N#Cc1cc2ccccc2nc1SCc1cccnc1	none
COc1cc(CC(=O)NCCc2ccc(OCc3ccccc3)cc2)c([N+](=O)[O-])cc1OC	MC4R ag barr 12 | MC4R barr conf inactive | MOR-DOR barr ag inactive
CN(C(=O)C1CCN(c2cncnc2)CC1)C1CCCCC1	none (no result: PG9 binder, MC4R antag cAMP, MC4R ag barr, NTR1 ag)
COc1cc(NC(=O)c2ccc(Cl)cc2Cl)ccc1NC(=O)c1cccs1	MC4R ag barr 21 | MC4R barr conf inactive | MOR-DOR barr ag inactive
Cc1csc2nc(O)c(C(=O)NCCC3=CCCCC3)c(=O)n12	MC4R ag barr 14 | MC4R barr conf inactive | MOR-DOR barr ag inactive
C=CCSc1nc2sc(-c3ccccc3)cc2c(=O)n1N	MC4R ag barr 19 | MC4R barr conf 21 | MOR-DOR barr ag 21
Cc1ccc(SCC(=O)NC(=O)Nc2ccc3c(c2)OCCO3)cc1C	MC4R ag barr 15 | MC4R barr conf inactive | MOR-DOR barr ag inactive
CCNC(=O)Nc1ccc2c(c1)C(=O)N(C)[C@H]1CC[C@@H](CC(=O)OC)O[C@H]1CO2	none (no result: PG9 binder, MC4R antag cAMP, MC4R ag barr, NTR1 ag)
Cc1ccccc1NC(=O)[C@@H]1CC(=O)O[C@@H]1c1ccccc1	none (no result: PG9 binder, MC4R antag cAMP, MC4R ag barr, NTR1 ag)
O=C1NC(=O)C2(CCCc3ccc(N(CCO)CCO)cc32)N1 (stereo unspecified)	none (no result: MC4R antag cAMP, MC4R ag barr, NTR1 ag)
CC1CCC(C(C)C)C(OC(=O)Cn2c(-c3ccc(F)cc3)[n+](C)c3ccccc32)C1 (stereo unspecified)	MC4R ag barr 17 | MC4R barr conf 16 | MOR-DOR barr ag inactive
CC1(C)Oc2ccc3ccc(=O)oc3c2/C(=C/Nc2ccccc2)C1=O	MC4R ag barr 9.8 | MC4R barr conf inactive | MOR-DOR barr ag inactive
c1ccc(-c2nnc(-c3ccccc3)o2)cc1	none
COc1cc2c(cc1NC(=O)Nc1ccc(F)cc1)oc1ccccc12	MC4R ag barr 11 | MC4R barr conf inactive | MOR-DOR barr ag inactive
O=C(O)c1cncc(C#Cc2ccccc2)c1	none
